# Many of the other results were omitted from the sample, so hits are more common in it than they were.
# H69AR inhibit: proliferation blockers of H69AR lung cancer cells, primary screen, cell-based, human, 86K library. H69AR lung tumor viability, ATP luminescence, 72 h; stronger effect = lower value. 6% of 85,000 active. AID 598, 2007. viability, % at 10 µM;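 active = viability at or below 40%; inactive = viability above 40%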;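 note: multidrug resistant small cell line overexpressing MRP-1 efflux transporter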
# HUVEC inhibit: inhibitors of HUVEC proliferation, primary screen, cell-based, 384-well. CellTiter-Glo luminescence, 72 h; stronger effect = lower value. viability, % at 10 µM (by protocol). 1.1% of 86,000 active. AID 648, 2007;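 active = viability at or below 30%; inactive = viability above 30%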
# Lung fibro prol: antiproliferative effect on LL 47 fibroblasts – human, LL 47 cells, CellTiter-Glo luminescence, primary screen; viability, % at 10 µM; AID 719, 2007; LL 47 human lung fibroblast viability, ATP luminescence; stronger effect = lower value; 1.1% of 85,000 active;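 active = viability at or below 50% in the single dose screen; inactive = viability above 50%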;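 note: compound exposure lasted 72 h before the ATP readout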
#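 Material: human lung fibroblast line LL 47, low passage; Evaluation: viability percentage against median untreated-cell control; Buffer or medium: 15% FBS in IMEM; Incubation: 72 h compound exposure at 37 °C after overnight plating; Dosing: 0.1% DMSO in all compound wells; Measured by: CellTiter-Glo luminescence.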
# HCT116 bCat-KO: primary screen for growth suppressors in beta-catenin knockout HCT116 cells (colon tumor, human) | HCT116 beta-catenin knockout viability, CellTiter-Glo, 60 h; stronger effect = lower value | viability, % at 10 µM | 1.5% of 140,000 active;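 active = viability at or under a set limit, the compound median less 4 SD, cut at about 6% in these data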
# PTEN del growth: growth suppression of PTEN-null HCT116, primary screen, cell-based, CellTiter-Glo; AID 827, 2007; viability, % at 10 µM; HCT116 PTEN-null viability, 60 h; stronger effect = lower value; 1.2% of 140,000 active;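 active = viability at or below a set limit, 4 SD under the median of all tested compounds, cut at about 3.7% in these data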;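 note: PTEN knockout HCT116 line with beta catenin targeted HCT116 as companion control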
# Numbers stand for hits; 0 = inactive; - = no result shown.
SMILES,H69AR inhibit,HUVEC inhibit,Lung fibro prol,HCT116 bCat-KO,PTEN del growth
COc1ccc(C(C)=O)cc1CSc1nc2ccccc2o1,0,0,0,1.1,1.0
COc1ccccc1-c1c(C)nn2c(C)cc(C)nc12,0,0,0,0,0
Cc1ccccc1CSc1nc(-c2ccccc2)cc(=O)[nH]1,-,-,-,0,0
CC(C)CCn1c(-c2nonc2N)nc2ccccc21,11,0,0,0,0
CC(C)(C)OC(=O)N[C@@H](Cc1ccccc1)c1nnc(S(=O)(=O)Cc2cccc(F)c2)o1,1.0,0,20,0,0
Cc1cc(C(=O)N2CCN(c3cccc(Cl)c3)CC2)c(C)o1,16,0,0,0,0
CCN(CC)c1ccc(NC(=O)c2ccco2)c(C)c1,0,0,0,0,0
COc1ccc(/C=C/C(=O)c2ccc(Cl)s2)cc1O,-,-,-,3.4,0
Cc1ccc2nc(/C(C#N)=N/O)[nH]c2c1,0,0,0,0,0
COc1ccc(OC)c(Nc2cc(C)nc3nc(C)nn23)c1,21.6,0,0,0,0
COC(=O)C1=C(C)Nc2c(c(=O)n(C)c(=O)n2C)C1c1ccc(Cl)cc1 (stereo unspecified),-,-,-,0,0
CCSc1nc(N)c(C#N)c(-c2ccccc2Cl)c1C#N,37,0,0,0,0
COC(=O)C1=C(O)/C(=C\c2ccc(CNC(=O)C(=O)Nc3ccc(C)c(C)c3)o2)N=C1C,39.9,19.0,0,0,0
Cc1ccc2nc(NC(=O)c3ccc(S(=O)(=O)N4CCCc5ccccc54)cc3)sc2c1,-,-,-,0,0
Cc1ccc(S(=O)(=O)N(Cc2ccc(Cl)cc2)c2ccccc2C(=O)NCc2ccco2)cc1,-,-,-,0,0
COc1cc(NC(=O)CN2C(=O)NC(C)(c3ccc4ccccc4c3)C2=O)c(C)cc1[N+](=O)[O-] (stereo unspecified),-,-,-,0,0
CC(=O)c1cccc(NC(=O)Cc2coc3cc4c(cc23)CCC4)c1,-,-,-,0,0
COc1c(F)c(F)c(C(=O)Nc2ccc(N3CCN(Cc4ccccc4)CC3)cc2)c(F)c1F,0,22,0,0,0
O=C(NC1CCCCC1)N1CCCC(c2nc(-c3cccs3)no2)C1 (stereo unspecified),0,0,0,0,0
COc1ccc(C2C(C(=O)c3ccccc3)=C(C)Nc3nc4ccccc4n32)cc1OC (stereo unspecified),-,-,-,0,0
COC(=O)c1[nH]c2ccccc2c1NC(=O)CN1CCN(C(=O)c2ccco2)CC1,18.3,0,0,0,0
CCOc1ccccc1NC(=O)CCCN1C(=S)NC(C)(C)CC1C (stereo unspecified),-,-,-,0,0
CCOC(=O)c1ccc(NC(=O)c2cn(CCC#N)nc2-c2ccc3c(c2)OCCO3)cc1,-,-,-,0,0
Cc1ccc2c(Cl)cc(Cl)c(OCC(=O)NCc3ccco3)c2n1,0,0,0,0,0
COCCNC(=O)c1ccc(CN2CCOCC2)cc1,0,0,0,0,0
SMILES,H69AR inhibit,HUVEC inhibit,Lung fibro prol,HCT116 bCat-KO,PTEN del growth
O=C(Nc1ccccc1)Nc1ccc2snnc2c1,13,0,0,0,0
CC(C)c1cc(C(=O)Nc2sc3c(c2C#N)CCC3)no1,25.5,0,0,0,0
COc1cccc(C2CC(c3ccccc3OC)n3ncnc3N2)c1 (stereo unspecified),31,0,0,0,0
COc1ccccc1C(=O)N1CCN(c2cccc(C(F)(F)F)c2)CC1,15,0,0,0,0
Cc1cc(C)c2nc(NNC(=O)c3ccc(S(=O)(=O)N4CC(C)CC(C)C4)cc3)sc2c1 (stereo unspecified),-,-,-,0,0
CC(C)(C)CC(C)(C)NCC(O)COc1c(F)cc(Br)cc1F (stereo unspecified),9.7,0,0,0,0
CCn1cc(C(=O)NCc2ccccn2)c(=O)c2cc(F)c(N3CCN(C)CC3)cc21,0,0,0,0,0

# Compound activity (PubChem)
